PubChem BioAssay AID623918 (The Scripps Research Institute Molecular Screening Center, 2012)

system: E. coli V66 Hfr conjugation, recombinant frequency by colony plating; assay: reduction of Hfr conjugational recombinant frequency – colony formation, V66 E. coli, provider lab, counter-screen for AddAB inhibitor project, late-stage follow-up (AID 623918)
In short: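 Signal: colony counting after differential plating for His+ StrR recombinants, viability on non-selective plates; assay system: E. coli conjugation, F- recipient cells mated with Hfr donor cells; schedule: 1 h recipient growth, 30 min mating, 1.5 h compound exposure; compound dosing: 5 doses, 0.03–100 µM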

Structure (SMILES) | IC50 [nM]
C=CCn1c(Sc2ncc([N+](=O)[O-])s2)n[nH]c1=O | < 1000
CCn1cc(C(=O)O)c(=O)c2cnc(N3CCNCC3)nc21 | < 100
O=C(NCc1cccnc1)c1ccc([N+](=O)[O-])o1 | < 100
CCn1cc(C(=O)O)c(=O)c2cc(F)c(N3CCN(C(=S)Nc4cccc(C(F)(F)F)c4)CC3)cc21 | < 1000
O=C(Nc1ncccn1)c1ccc([N+](=O)[O-])o1 | 30
CCn1cc(C(=O)O)c(=O)c2cnc(N3CCN(C(=S)Nc4ccccc4C(F)(F)F)CC3)nc21 | < 1000
CCn1cc(C(=O)O)c(=O)c2cnc(N3CCN(C(=S)Nc4cccc(C(F)(F)F)c4)CC3)nc21 | 100
